What was measured:
PDIA1 [1] = molecular target: T1, PDIA1 (Homo sapiens, UniProt P07237); test: PDI reductase assay; type: biochemical
U−87 MG cells = test: MTT growth inhibition assay in U-87 MG cells; type: cell-based; settings: Homo sapiens, read-out: MTT (% inhibition at 30 μM)
How it was run: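 Cells were grown at 37 °C, 5% CO₂ in 10% FBS medium: DMEM for U-87 MG, RPMI-1640 for A-172. Duplicate wells of 3000–5000 cells were attached overnight, then exposed to 30 μM test compound for 72 h. MTT (3 mg/mL) was added for 4 h at 37 °C and formazan dissolved in DMSO before reading A570. Inhibition (%) = [1−(At−Ab)/(Ac−Ab)]×100.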

PDI [2] = molecular target: T2, PDI (Homo sapiens, UniProt P07237); test: Protein mass spectrometry; type: binding; settings: 10 μM PDI, 100 μM DTT, 100 μM compound
How it was run: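 Recombinant human PDI (10 μM) was incubated with 100 μM test compound and 100 μM DTT for 30 min before injection for Q-TOF intact-protein mass spectrometry to detect covalent adducts.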

PDI [3] = molecular target: T2, PDI; test: Reversibility; type: biochemical; settings: compound concentrations 10 times that of the protein
PDI [4] = molecular target: T2, PDI; test: kinact/KI determination in PDI reductase assay with reduced PDI; type: biochemical
PDIA1 [5] = molecular target: T1, PDIA1; test: Glutathione competition in PDI reductase assay; type: biochemical; settings: 5 mM GSH
PDI [6] = molecular target: T2, PDI; test: Thermal shift assay; type: binding; settings: oxidized PDI; 100 μM compound

T1 sequence (P07237 18-508): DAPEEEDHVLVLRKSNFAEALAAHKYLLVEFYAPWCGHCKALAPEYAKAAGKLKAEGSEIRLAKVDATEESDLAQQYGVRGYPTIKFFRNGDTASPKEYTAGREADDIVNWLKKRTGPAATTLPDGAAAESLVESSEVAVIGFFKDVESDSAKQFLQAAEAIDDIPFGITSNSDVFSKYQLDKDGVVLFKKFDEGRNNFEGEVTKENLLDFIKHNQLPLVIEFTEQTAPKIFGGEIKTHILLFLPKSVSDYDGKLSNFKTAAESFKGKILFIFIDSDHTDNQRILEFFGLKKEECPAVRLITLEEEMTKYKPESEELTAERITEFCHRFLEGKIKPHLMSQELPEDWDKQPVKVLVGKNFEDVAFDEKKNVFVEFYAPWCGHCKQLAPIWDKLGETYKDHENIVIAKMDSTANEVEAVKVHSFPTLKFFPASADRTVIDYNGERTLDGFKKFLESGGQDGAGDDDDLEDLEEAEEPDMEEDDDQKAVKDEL
T2 sequence (P07237 18-508): as above

COc1cccc(C(c2ccc3cccnc3c2O)N2CCOCC2)c1OC (stereo not drawn) [5a, 7-((2,3-Dimethoxyphenyl)(morpholino)methyl)quinolin-8-ol]
PDI inhibition in the PDI reductase assay (in words) (PDIA1 [1]): submicromolar IC50 values

Oc1c(C(c2ccc(F)cc2)N2CCCCC2)ccc2cccnc12 (stereo not drawn) [5b, 7-((4-Fluorophenyl)(piperidin-1-yl)methyl)quinolin-8-ol]
PDI inhibition in the PDI reductase assay (in words) (PDIA1 [1]): submicromolar IC50 values

Oc1c(C(c2ccc(F)cc2)N2CCCCC2)ccc2cncnc12 (stereo not drawn) [5c, 7-((4-Fluorophenyl)(piperidin-1-yl)methyl)quinazolin-8-ol]
inhibition at 30 µM (U−87 MG cells): 32%

Oc1c(C(c2ccc(F)cc2)N2CCCCC2)ccc2nccnc12 (stereo not drawn) [5e, 6-((4-Fluorophenyl)(piperidin-1-yl)methyl)quinoxalin-5-ol]
inhibition at 30 µM (U−87 MG cells): 0%

Oc1c(C(c2ccc(F)cc2)N2CCCCC2)ccc2scnc12 (stereo not drawn) [5f, 5-((4-Fluorophenyl)(piperidin-1-yl)methyl)benzo[d]thiazol-4-ol]
inhibition at 30 µM (U−87 MG cells): 0%

Oc1c(C(c2ccc(F)cc2)N2CCCCC2)ccc2ccoc12 (stereo not drawn) [5g, 6-((4-Fluorophenyl)(piperidin-1-yl)methyl)benzofuran-7-ol]
inhibition at 30 µM (U−87 MG cells): 0%

Oc1c(C(c2ccc(F)cc2)N2CCCCC2)ccc2c1OCCO2 (stereo not drawn) [5h, 6-((4-Fluorophenyl)(piperidin-1-yl)methyl)-2,3-dihydrobenzo[b][1,4]dioxin-5-ol]
inhibition at 30 µM (U−87 MG cells): 0%

Oc1c(C(c2ccc(F)cc2)N2CCCCC2)ccc2c1OCO2 (stereo not drawn) [5i, 5-((4-Fluorophenyl)(piperidin-1-yl)methyl)benzo[d][1,3]dioxol-4-ol]
inhibition at 30 µM (U−87 MG cells): 0%

Oc1c(C(c2ccc(F)cc2)N2CCCCC2)ccc2cnccc12 (stereo not drawn) [5j, 6-((4-Fluorophenyl)(piperidin-1-yl)methyl)isoquinolin-5-ol]
inhibition at 30 µM (U−87 MG cells): 0%

Oc1c(C(c2ccc(F)cc2)N2CCCCC2)ccc2c1CCC2 (stereo not drawn) [5k, 5-((4-Fluorophenyl)(piperidin-1-yl)methyl)-2,3-dihydro-1H-inden-4-ol]
PDI inhibition in the PDI reductase assay (in words) (PDIA1 [1]): complete loss of the potency

CN(C)c1cccc(C(c2ccc(F)cc2)N2CCCCC2)c1O (stereo not drawn) [5l, 2-(Dimethylamino)-6-((4-fluorophenyl)(piperidin-1-yl)methyl)phenol]
PDI inhibition in the PDI reductase assay (in words) (PDIA1 [1]): lost activity | inhibition at 30 µM (U−87 MG cells): 0%

CC(=O)c1cc2ccc(C(c3ccc(F)cc3)N3CCCCC3)c(O)c2o1 (stereo not drawn) [5m, 1-(6-((4-Fluorophenyl)(piperidin-1-yl)methyl)-7-hydroxybenzofuran-2-yl)ethanone]
inhibition at 30 µM (U−87 MG cells): 0%

Oc1cc(F)ccc1C(c1ccc2ccoc2c1O)N1CCCCC1 (stereo not drawn) [5n, 6-((4-Fluoro-2-hydroxyphenyl)(piperidin-1-yl)methyl)benzofuran-7-ol]
inhibition at 30 µM (U−87 MG cells): 0%

Oc1c(C(c2ccc3c(c2)CCC3)N2CCCCC2)ccc2ccoc12 (stereo not drawn) [5o, 6-((2,3-Dihydro-1H-inden-5-yl)(piperidin-1-yl)methyl)benzofuran-7-ol]
inhibition at 30 µM (U−87 MG cells): 5%

Oc1c(C(c2ccc3c(c2)OC(F)(F)O3)N2CCCCC2)ccc2ccoc12 (stereo not drawn) [5q, 6-((2,2-Difluorobenzo[d][1,3]dioxol-5-yl)(piperidin-1-yl)methyl)benzofuran-7-ol]
inhibition at 30 µM (U−87 MG cells): 9%

Oc1c(C(c2ccc(C(F)(F)F)cc2)N2CCCCC2)ccc2ccoc12 (stereo not drawn) [5r, 6-(Piperidin-1-yl(4-(trifluoromethyl)phenyl)methyl)benzofuran-7-ol]
inhibition at 30 µM (U−87 MG cells): 5%

COc1cccc(C(c2cc3c(cc2O)OCO3)N2CCOCC2)c1OC (stereo not drawn) [6a, 6-((2,3-Dimethoxyphenyl)(morpholino)methyl)benzo[d][1,3]dioxol-5-ol]
covalent binding to PDI by mass spectrometry (PDI [2]): bound reduced PDI at three sites | PDI activity recovery after dilution (PDI [3]): too active at this ratio

Oc1cc2c(cc1C(c1ccc(F)cc1)N1CCCCC1)OCCO2 (stereo not drawn) [6c, 7-((4-Fluorophenyl)(piperidin-1-yl)methyl)-2,3-dihydrobenzo[b][1,4]dioxin-6-ol]
inhibition at 30 µM (U−87 MG cells): 1%

Oc1cc2c(cc1C(c1ccc(F)cc1)N1CCCCC1)NCC2 (stereo not drawn) [6d, 6-((4-Fluorophenyl)(piperidin-1-yl)methyl)indolin-5-ol]
PDI inhibition in the PDI reductase assay (in words) (PDIA1 [1]): moderate loss of activity | inhibition at 30 µM (U−87 MG cells): 0%

COc1cccc(C(c2cc3c(cc2O)OC(F)(F)O3)N2CCOCC2)c1OC (stereo not drawn) [6e, 6-((2,3-Dimethoxyphenyl)(morpholino)methyl)-2,2-difluorobenzo[d][1,3]dioxol-5-ol]
inhibition at 30 µM (U−87 MG cells): 40%

Oc1cc2c(cc1C(c1ccc(F)cc1)N1CCCCC1)CCCC2 (stereo not drawn) [6g, 3-((4-Fluorophenyl)(piperidin-1-yl)methyl)-5,6,7,8-tetrahydronaphthalen-2-ol]
PDI inhibition in the PDI reductase assay (in words) (PDIA1 [1]): completely lost activity | inhibition at 30 µM (U−87 MG cells): 0%

Oc1ccc2ncccc2c1C(c1ccc(F)cc1)N1CCCCC1 (stereo not drawn) [7a, 5-((4-Fluorophenyl)(piperidin-1-yl)methyl)quinolin-6-ol]
inhibition at 30 µM (U−87 MG cells): 10%

Oc1ccc2scnc2c1C(c1ccc(F)cc1)N1CCCCC1 (stereo not drawn) [7b, 4-((4-Fluorophenyl)(piperidin-1-yl)methyl)benzo[d]thiazol-5-ol]
inhibition at 30 µM (U−87 MG cells): 1%

Oc1ccc2nccnc2c1C(c1ccc(F)cc1)N1CCCCC1 (stereo not drawn) [7c, 5-((4-Fluorophenyl)(piperidin-1-yl)methyl)quinoxalin-6-ol]
inhibition at 30 µM (U−87 MG cells): 0%

Oc1ccc2ccncc2c1C(c1ccc(F)cc1)N1CCCCC1 (stereo not drawn) [7d, 8-((4-Fluorophenyl)(piperidin-1-yl)methyl)isoquinolin-7-ol]
inhibition at 30 µM (U−87 MG cells): 0%

Oc1ccc2cnccc2c1C(c1ccc(F)cc1)N1CCCCC1 (stereo not drawn) [7e, 5-((4-Fluorophenyl)(piperidin-1-yl)methyl)isoquinolin-6-ol]
inhibition at 30 µM (U−87 MG cells): 0%

Oc1ccc2[nH]ccc2c1C(c1ccc(F)cc1)N1CCCCC1 (stereo not drawn) [7f, 4-((4-Fluorophenyl)(piperidin-1-yl)methyl)-1H-indol-5-ol]
inhibition at 30 µM (U−87 MG cells): 0%

Oc1ccc2[nH]ncc2c1C(c1ccc(F)cc1)N1CCCCC1 (stereo not drawn) [7g, 4-((4-Fluorophenyl)(piperidin-1-yl)methyl)-1H-indazol-5-ol]
inhibition at 30 µM (U−87 MG cells): 87%

Oc1ccc2[nH]ncc2c1C(c1ccc(C(F)(F)F)cc1)N1CCCCC1 (stereo not drawn) [7h, 4-(Piperidin-1-yl(4-(trifluoromethyl)phenyl)methyl)-1H-indazol-5-ol]
inhibition at 30 µM (U−87 MG cells): 0%

O=[N+]([O-])c1ccc(C(c2c(O)ccc3[nH]ncc23)N2CCCCC2)cc1 (stereo not drawn) [7i, 4-((4-Nitrophenyl)(piperidin-1-yl)methyl)-1H-indazol-5-ol]
inhibition at 30 µM (U−87 MG cells): 0%

Oc1ccc2[nH]ncc2c1C(c1ccc(-c2nccs2)cc1)N1CCCCC1 (stereo not drawn) [7j, 4-(Piperidin-1-yl(4-(thiazol-2-yl)phenyl)methyl)-1H-indazol-5-ol]
inhibition at 30 µM (U−87 MG cells): 0%

Oc1ccc2[nH]ncc2c1C(c1ccc(-n2cccc2)cc1)N1CCCCC1 (stereo not drawn) [7k, 4-((4-(1H-Pyrrol-1-yl)phenyl)(piperidin-1-yl)methyl)-1H-indazol-5-ol]
inhibition at 30 µM (U−87 MG cells): 0%

Oc1ccc2[nH]ncc2c1C(c1ccc(-c2cncnc2)cc1)N1CCCCC1 (stereo not drawn) [7l, 4-(Piperidin-1-yl(4-(pyrimidin-5-yl)phenyl)methyl)-1H-indazol-5-ol]
inhibition at 30 µM (U−87 MG cells): 0%

COC(=O)C1(C)c2[nH]c3ccccc3c2CCN1C(=O)CCl (stereo not drawn) [16F16]
kinact/KI (PDI [4]): 170 M⁻¹ s⁻¹

N#Cc1cccc(/C=C/C(=O)c2ccc(O)cc2)c1 [BAP2, reference compound]
PDI inhibition in the presence of competing glutathione (PDIA1 [5]): remained active

C#CC(=O)N(c1ccc(OC)cc1OC)C(C(=O)NCC(=O)OCC)c1cccs1 (stereo not drawn) [PACMA31, reference compound]
kinact/KI (PDI [4]): 200 M⁻¹ s⁻¹ | stabilization of PDI to thermal degradation (PDI [6]): did not stabilize PDI to thermal degradation

COc1c(C(c2ccc(F)cc2)N2CCCCC2)ccc2ccoc12 (stereo not drawn) [compound 8, 1-((4-Fluorophenyl)(7-methoxybenzofuran-6-yl)methyl)piperidine]
PDI inhibition in the PDI reductase assay (in words) (PDIA1 [1]): lost activity

Oc1cc2c(cc1C(c1ccccc1)C1CCCCC1)OCO2 (stereo not drawn) [compound 13, 6-(Cyclohexyl(phenyl)methyl)benzo[d][1,3]dioxol-5-ol]
PDI inhibition in the PDI reductase assay (in words) (PDIA1 [1]): abolished its PDI inhibition

CN(C)c1ccc(C(Nc2ncccn2)c2cc3c(cc2O)OCO3)cc1 (stereo not drawn) [compound 14, 6-((4-(Dimethylamino)phenyl)(pyrimidin-2-ylamino)methyl)benzo[d][1,3]dioxol-5-ol]
PDI inhibition in the presence of competing glutathione (PDIA1 [5]): maintained potency

O=c1c(O[C@@H]2O[C@H](CO)[C@@H](O)[C@H](O)[C@H]2O)c(-c2ccc(O)c(O)c2)oc2cc(O)cc(O)c12 [isoquercetin, reference compound]
PDI inhibition in the presence of competing glutathione (PDIA1 [5]): remained active

Reference: article PMC8103808 (Journal of medicinal chemistry, 2020)
